High-throughput results deposited in PubChem by Broad Institute.
Compounds with a hit are over-represented: about 2.6% of the library has one in this group of screens.
DENV2 CPE: inhibitors of DENV2 cytopathic effect; DENV2-infected cells, cytopathic effect rescue, plate reader; actives 1.7% (n = 350,000); CPE inhibition, % at 9.99 µM; in the data active means CPE inhibition above about 20%, passing the limit was not always enough; inconclusive means no clear call, values can overlap the other calls; tested in BHK-21 cells
miR122 inh: inhibitors of miR-122 in Huh7 cells; actives 0.3% (n = 340,000); AID 602342; Huh7 miR-122 Renilla luciferase sensor, 48 h; neutral wells = 0, positive control = 100; activation (reporter increase), % at 12.5 µM;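 active means mean replicate activation score at least 90 and every replicate individually at or above 90; inconclusive means only one of the two criteria met; inactive means neither criterion met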;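 further: higher luciferase means less miR-122 activity so hits act as miR-122 inhibitors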
E-sel inducer: E-selectin induction on HUVECs; HUVEC E-selectin immunofluorescence imaging; normalized: neutral wells 0, TNF-alpha wells 100; actives 0.37% (n = 260,000); P16581; AID 686992; activation, % at 7.58 µM;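 active means mean E-selectin-positive cell signal at least 10% of the positive control, reached in at least 60% of replicates, without over 20% cell loss; inconclusive means no rule given, readout overlaps actives, possibly toxicity-flagged; inactive means the rest, including those meeting only one limit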
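Test system – human umbilical vein endothelial cells (HUVEC), E-selectin induction · Input – 3,000 HUVEC seeded per well · Buffer or medium – EGM-2, gelatin · Compound dosing – single-point compound dose · Detection – immunofluorescence imaging · Measure – percent E-selectin-positive cells · Controls – TNF-alpha high, DMSO low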
GSIS activator: primary screen for activators of insulin secretion dependent on glucose, INS-1E cells, GLuc reporter luminescence; actives 0.61% (n = 370,000); activation, % at 16.6 µM; AID 743287; INS-1E GLuc reporter insulin secretion, 2-3 h;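 active means lowest replicate activation of at least 40%, so every replicate reaches that level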
F508del corr: CFTR F508del correction in bronchial cells; actives 0.36% (n = 350,000); activity (quench increase), % at 7.58 µM; CFBE cells, YFP halide quenching; stimulated with forskolin plus potentiator P3; % fluorescence drop versus neutral controls;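 active means mean added fluorescence quench of at least 8% versus neutral control, with both replicates also reaching 8%; inconclusive means only one of the mean or replicate conditions met; inactive means mean below 8% and not both replicates reaching 8%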;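 further: cells transiently co-express mutant CFTR-F508del with the halide-sensitive YFP; corrector assay measuring rescue of mutant channel to the surface after 24 h compound exposure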
ERAP1 HTS inh: blocks human ERAP1 aminopeptidase activity; AID 652197; recombinant ERAP1, Leu-AMC fluorescence, 60 min; actives 0.15% (n = 340,000); inhibition, % at 10.7 µM; Q9NZ08;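 active means mean replicate inhibition of at least 30%, or all replicates individually reaching that 30% level; inactive means mean below 30% and not every replicate reaching it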
Target sequence (Q9NZ08 whole entry, looked up): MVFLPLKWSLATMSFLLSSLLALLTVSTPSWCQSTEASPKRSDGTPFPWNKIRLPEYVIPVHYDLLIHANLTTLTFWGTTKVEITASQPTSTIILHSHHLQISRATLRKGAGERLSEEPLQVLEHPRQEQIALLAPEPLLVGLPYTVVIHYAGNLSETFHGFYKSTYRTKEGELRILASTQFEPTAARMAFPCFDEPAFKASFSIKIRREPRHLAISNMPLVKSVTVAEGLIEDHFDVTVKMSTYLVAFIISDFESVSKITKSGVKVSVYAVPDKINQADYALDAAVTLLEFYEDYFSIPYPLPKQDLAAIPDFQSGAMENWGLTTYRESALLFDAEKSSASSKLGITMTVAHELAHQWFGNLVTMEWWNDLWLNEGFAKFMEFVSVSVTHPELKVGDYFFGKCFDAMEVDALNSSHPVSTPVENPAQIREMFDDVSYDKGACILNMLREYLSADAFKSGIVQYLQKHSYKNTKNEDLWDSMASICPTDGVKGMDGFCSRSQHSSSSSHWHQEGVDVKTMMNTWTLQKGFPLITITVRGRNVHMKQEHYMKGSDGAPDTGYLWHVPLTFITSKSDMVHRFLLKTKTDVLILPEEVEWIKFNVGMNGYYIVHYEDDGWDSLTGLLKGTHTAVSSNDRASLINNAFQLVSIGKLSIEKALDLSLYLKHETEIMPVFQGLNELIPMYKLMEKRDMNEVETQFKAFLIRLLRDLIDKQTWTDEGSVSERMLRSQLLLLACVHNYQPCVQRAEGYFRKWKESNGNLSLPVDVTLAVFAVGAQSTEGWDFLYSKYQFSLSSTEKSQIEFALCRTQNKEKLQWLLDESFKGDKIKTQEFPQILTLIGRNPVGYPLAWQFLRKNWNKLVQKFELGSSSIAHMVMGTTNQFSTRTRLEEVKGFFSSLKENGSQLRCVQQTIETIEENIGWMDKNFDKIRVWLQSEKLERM
Each line names hits and unclear results; the compound was inactive in the other large screens; ! = not active in a repeat; [ ] = another dose, or the depositor's remark.

CCN=C1NC(c2ccc(C(F)(F)F)cc2)C(C(=O)OC)=C(C)N1Cc1cccc(C(F)(F)F)c1 (stereo not drawn)	GSIS activator 41 (no result: miR122 inh)
Cc1ccc(S(=O)(=O)N(C)C[C@@H]2OCCCC[C@@H](C)Oc3ccc(NC(=O)Nc4ccccc4)cc3C(=O)N([C@@H](C)CO)C[C@@H]2C)cc1	none (no result: E-sel inducer)
COc1ccc(/C=N/NC(=O)c2cc3c(OC)ccc(OC)c3[nH]2)cc1O	none (no result: miR122 inh, E-sel inducer)
N#Cc1c(-c2ccccc2)cc(-c2ccc3c(c2)OCO3)[nH]c1=O	none (no result: miR122 inh, E-sel inducer, GSIS activator)
C[C@H]1CNC(=O)c2c(C(=O)Nc3ccc(CNC(=O)OC(C)(C)C)cc3)ncn21	F508del corr 11.8
C[C@@H]1CCCCO[C@H](CN(C)C(=O)Nc2ccccc2)[C@H](C)CN([C@@H](C)CO)C(=O)c2cc(NC(=O)Nc3cccc4ccccc34)ccc2O1	none
CCCCNC(=O)N(O)C1N(/N=C/c2ccco2)C(=S)SC1(C)C (stereo not drawn)	none (no result: miR122 inh, E-sel inducer)
Cc1cccc(C)c1NC(=O)C1C(c2ccc3c(c2)OCO3)=Nc2ccccc2N1C(=O)c1ccccn1 (stereo not drawn)	E-sel inducer 119 (no result: miR122 inh, ERAP1 HTS inh)
Cc1ccccc1S(=O)(=O)NCC[C@@H]1CC[C@H](NC(=O)C2CCCCC2)[C@H](CO)O1	none (no result: miR122 inh)
C[C@@H]1CN([C@@H](C)CO)C(=O)c2cc(NS(=O)(=O)c3ccc(Cl)cc3)ccc2O[C@@H]1CN(C)C(=O)Nc1cccc2ccccc12	none
O=C(/C=C(\Nc1cc(Cl)c(F)c(Cl)c1)c1ccccc1)c1ccccc1	GSIS activator 157.2 (no result: miR122 inh)
COc1ccc(C(CNc2ncnc3sc(C)c(C)c23)N(C)C)cc1 (stereo not drawn)	none (no result: miR122 inh)
CCOC(=O)c1c(SCCN2CCCCC2)n(-c2ccccc2)c(=S)n(-c2ccccc2)c1=O	DENV2 CPE 23 (no result: miR122 inh, E-sel inducer)
CNC[C@H]1Oc2ccc(NC(=O)Nc3ccc(OC)cc3)cc2C(=O)N([C@@H](C)CO)C[C@@H]1C	none
C[C@@H]1CCCCO[C@@H](CN(C)C(=O)Nc2ccc(F)cc2)[C@@H](C)CN([C@H](C)CO)C(=O)c2cc(NS(=O)(=O)c3ccccc3)ccc2O1	DENV2 CPE 31
CCOc1ccc(NC(=O)c2cc(OC)nc3ccccc23)cc1	F508del corr 11.3 (no result: miR122 inh)
N#Cc1c(-c2ccccc2)cc(C2CC2)nc1N	none (no result: DENV2 CPE, E-sel inducer, GSIS activator, F508del corr, ERAP1 HTS inh)
O=C(c1ccccc1)c1ccc2ccccc2n1	GSIS activator 50.3 (no result: DENV2 CPE, E-sel inducer, F508del corr, ERAP1 HTS inh)
C[C@@H]1CN([C@@H](C)CO)C(=O)c2cc(NC(=O)c3ccncc3)ccc2O[C@@H](C)CCCCO[C@@H]1CN(C)S(=O)(=O)c1ccc(F)cc1	none (no result: E-sel inducer)
COc1ccccc1-c1ccccc1[C@H]1[C@H](C#N)N(C(=O)C2CCC2)[C@H]1CO	DENV2 CPE 50.0 (no result: miR122 inh)
COc1ccccc1-c1ccc([C@H]2[C@@H](CO)N(C(=O)C3CCCC3)[C@H]2C#N)cc1	DENV2 CPE 35.8 (no result: miR122 inh)
COc1cccc(-c2ccc3c(c2)[C@H]2[C@H](CCN2S(=O)(=O)c2ccccc2C)[C@H](CO)N3)c1	DENV2 CPE 39
Cc1cc(=O)oc2c(C)c(OC(C)C(=O)NC(Cc3c[nH]c4ccc(O)cc34)C(=O)O)ccc12 (stereo not drawn)	DENV2 CPE 77 (no result: E-sel inducer)
CN(C)Cc1ccccc1Sc1ccc2c(c1)CCCC2	GSIS activator 54
CC(=O)N1[C@@H](CO)[C@@H](c2ccccc2)C12CN(C(=O)c1ccccn1)C2	none (no result: miR122 inh)
CO[C@H]1CN(C)C(=O)c2cc(NS(C)(=O)=O)ccc2OC[C@H](C)N(C(=O)CN(C)C)C[C@@H]1C	DENV2 CPE 64
O=C(NCc1cccs1)c1ccccc1	none (no result: DENV2 CPE, E-sel inducer, GSIS activator, F508del corr, ERAP1 HTS inh)
C(=C\c1ccc(C2[C@@H]3CN(Cc4nccs4)C[C@H]2N3)cc1)/c1ccccc1 (stereo partly drawn)	GSIS activator 132.0! (no result: miR122 inh, ERAP1 HTS inh)
O=C(N[C@@H]1CC[C@@H](CCNC(=O)C2CC2)O[C@@H]1CO)c1ccccn1	none (no result: miR122 inh)
